Holding throughout (format): functional
Assay [1] concerns PBMC. The assay can be described thus: Antiinflammatory activity in LPS-induced human PBMC cells assessed as IL-1beta release at 100 uM after 24 hrs by luminex based bead assay relative to control. The essentials:
(§1)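 Pooled cryopreserved human PBMCs from three donors were thawed and resuspended in RPMI 1640 with 10% FBS, at 100 000 cells/well. Each test item was given at 100 μM from a 20 mM DMSO stock, with 0.5% final DMSO. It was co-incubated with 10 μg/mL LPS for 24 h at 37 °C and 5% CO2. Supernatant was read by MagPix cytokine bead array, expressed as % of LPS control, n = 1.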

In assay [2] the test system is PBMC. In words: Antiinflammatory activity in LPS-induced human PBMC cells assessed as IL-2 release at 100 uM after 24 hrs by luminex based bead assay relative to control. The method in brief: as §1
For assay [3], the system named is PBMC. The assay can be described thus: Antiinflammatory activity in LPS-induced human PBMC cells assessed as IL-6 release at 100 uM after 24 hrs by luminex based bead assay relative to control. The essentials: as §1
Assay [4] relates to PBMC. In words: Antiinflammatory activity in LPS-induced human PBMC cells assessed as GM-CSF release at 100 uM after 24 hrs by luminex based bead assay relative to control. The method in brief:
as §1

The test system of assay [5] is PBMC. The assay can be described thus: Antiinflammatory activity in LPS-induced human PBMC cells assessed as TNFalpha release at 100 uM after 24 hrs by luminex based bead assay relative to control. The essentials: as §1

Drawing on ChEMBL document CHEMBL4610079, “Anti-inflammatory Flavanones and Flavones from Tephrosia linearis” (2020), this text covers Activity for 19 molecules.

Regarding `COc1cc(-c2cc(=O)c3ccc(O)cc3o2)ccc1O`, the Activity is 109.22% in assay [1]; 57.64% in assay [2]; 100% in assay [3]; 92.58% in assay [4]; 3.64% in assay [5].

Take `C=C(C)C(O)Cc1c(O)cc2oc(-c3ccc(O)cc3)cc(=O)c2c1O` (stereo not given): the Activity is 103.28% in assay [1]; 57.64% in assay [2]; 238.54% in assay [3]; 38.92% in assay [4]; 5.2% in assay [5].

As to `COc1cc2oc(-c3ccc(O)c(O)c3)c(O[C@@H]3O[C@@H](C)[C@H](O)[C@@H](O)[C@H]3O)c(=O)c2c(O)c1OC`, the Activity in assay [1] stood at 148.44%; in assay [2] it was 17.72%; in assay [3], 24.94%; in assay [4] it was 48.79%; in assay [5] it was 3.83%.

With `COc1cc([C@@H]2CC(=O)c3cc(OC)c(O)cc3O2)ccc1O`, the Activity was 220.43% in assay [1]; 57.6% in assay [2]; 100% in assay [3]; 35.76% in assay [4]; 12.55% in assay [5].

Take `COc1c2c(c(/C=C\C(C)(C)O)c3oc(-c4ccccc4)cc(=O)c13)OC(C)(C)C=C2`: the Activity in assay [1] amounted to 1.18%; in assay [2], 57.6%; in assay [3], 0%; in assay [4] it was 8.63%; in assay [5] it was 0.17%.

As for `C=C(C)/C=C/c1c2c(c(O)c3c(=O)cc(-c4ccccc4)oc13)C=CC(C)(C)O2`, the Activity was 169.84% in assay [1]; 17.72% in assay [2]; 622.32% in assay [3]; 78.39% in assay [4]; 1.89% in assay [5].

As for `COc1cc2c(c(O)c1CC=C(C)C)C(=O)C[C@@H](c1ccc(O)cc1)O2`, the Activity in assay [1] is 102.34%; in assay [2], 57.64%; in assay [3], 19.57%; in assay [4], 46.89%; in assay [5] it was 6.38%.

For the molecule `COc1cc(-c2cc(=O)c3cc(OC)c(O)cc3o2)ccc1O`, the Activity in assay [1] amounted to 170.51%; in assay [2] it was 17.72%; in assay [3], 43.11%; in assay [4] it was 17.39%; in assay [5], 4.03%.

For the molecule `CC(=O)OCC1(C)C=Cc2c(cc(O)c3c2O[C@H](c2ccccc2)CC3=O)O1` (stereo not given in full), the Activity in assay [1] stood at 157.09%; in assay [2], 17.72%; in assay [3], 43.39%; in assay [4] it was 40.97%; in assay [5] it was 2.66%.

For `C=C(C)/C=C/c1c2c(c(OC)c3c(=O)cc(-c4ccccc4)oc13)C=CC(C)(C)O2`, the Activity in assay [1] stood at 75.85%; in assay [2], 57.6%; in assay [3] it was 97.43%; in assay [4], 83.73%; in assay [5], 3.15%.

On to `COc1c2c(c(/C=C/C(C)(C)OC)c3oc(-c4ccccc4)cc(=O)c13)OC(C)(C)C=C2`, for which the Activity in assay [1] is given as 68.27%; in assay [2], 57.6%; in assay [3], 10.89%; in assay [4] it was 17.39%; in assay [5], 0.92%.

`COc1c(O)cc2oc(-c3ccc(O)c(O)c3)c(O[C@@H]3O[C@@H](C)[C@H](O)[C@@H](O)[C@H]3O)c(=O)c2c1O`: the Activity in assay [1] was 4.81%; in assay [2] it was 57.6%; in assay [3] it was 0.64%; in assay [4], 8.63%; in assay [5] it was 0.54%.

In the case of `CC(C)=CCc1c(O)cc2oc(-c3ccc(O)cc3)cc(=O)c2c1O`, the Activity stood at 40.83% in assay [1]; 17.72% in assay [2]; 24.72% in assay [3]; 48.79% in assay [4]; 5.01% in assay [5].

As to `C=C(C)C(O)Cc1c(OC)cc2c(c1O)C(=O)C[C@@H](c1ccc(O)cc1)O2` (stereo not given in full), the Activity in assay [1] is given as 53.77%; in assay [2], 17.72%; in assay [3], 25.79%; in assay [4] it was 32.47%; in assay [5], 4.03%.

Turning to `O=c1cc(-c2ccc(O)cc2)oc2cc(O)cc(O)c12` [APIGENIN], the Activity in assay [1] stood at 105.17%; in assay [2], 57.6%; in assay [3], 48.33%; in assay [4] it was 32.47%; in assay [5], 4.22%.

On to `CC1(C)C=Cc2c(cc(O)c3c(=O)cc(-c4ccc(O)cc4)oc23)O1` [ATALANTOFLAVONE], for which the Activity in assay [1] was 48.35%; in assay [2], 57.64%; in assay [3] it was 7.23%; in assay [4], 4.87%; in assay [5], 1.12%.

Consider `CC(C)Cc1ccc(C(C)C(=O)O)cc1` (stereo not given) [IBUPROFEN], for which the Activity came to 199.29% in assay [1]; 80.33% in assay [2]; 46.46% in assay [3]; 47.76% in assay [4]; 12.23% in assay [5].

As to `O=c1cc(-c2ccc(O)c(O)c2)oc2cc(O)cc(O)c12` [LUTEOLIN], the Activity came to 0.67% in assay [1]; 57.6% in assay [2]; 0.04% in assay [3]; 8.63% in assay [4]; 0.17% in assay [5].

Turning to `COc1cc(O)c2c(=O)cc(-c3ccc(O)c(OC)c3)oc2c1` [VELUTIN], the Activity in assay [1] is listed as 0.8%; in assay [2], 57.6%; in assay [3], 0.09%; in assay [4] it was 8.63%; in assay [5], 0.92%.
